Common to all, as to type: cell-based
In experiment [1] the target is T1, Sodium channel protein type 5 subunit alpha (Homo sapiens, UniProt Q14524). Description: Inhibition of human Nav1.5 expressed in HEK293 cells by whole cell patch clamp electrophysiology method. The method in brief: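 Stable HEK293 line expressing human NaV1.5, recorded on the PatchXpress 7000A. Percent inhibition versus concentration was pooled from at least 10 cells, with two to three points per concentration. The pooled set was fitted with a four-parameter Hill equation to give a single IC50 curve.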
T1 sequence (Q14524 whole entry): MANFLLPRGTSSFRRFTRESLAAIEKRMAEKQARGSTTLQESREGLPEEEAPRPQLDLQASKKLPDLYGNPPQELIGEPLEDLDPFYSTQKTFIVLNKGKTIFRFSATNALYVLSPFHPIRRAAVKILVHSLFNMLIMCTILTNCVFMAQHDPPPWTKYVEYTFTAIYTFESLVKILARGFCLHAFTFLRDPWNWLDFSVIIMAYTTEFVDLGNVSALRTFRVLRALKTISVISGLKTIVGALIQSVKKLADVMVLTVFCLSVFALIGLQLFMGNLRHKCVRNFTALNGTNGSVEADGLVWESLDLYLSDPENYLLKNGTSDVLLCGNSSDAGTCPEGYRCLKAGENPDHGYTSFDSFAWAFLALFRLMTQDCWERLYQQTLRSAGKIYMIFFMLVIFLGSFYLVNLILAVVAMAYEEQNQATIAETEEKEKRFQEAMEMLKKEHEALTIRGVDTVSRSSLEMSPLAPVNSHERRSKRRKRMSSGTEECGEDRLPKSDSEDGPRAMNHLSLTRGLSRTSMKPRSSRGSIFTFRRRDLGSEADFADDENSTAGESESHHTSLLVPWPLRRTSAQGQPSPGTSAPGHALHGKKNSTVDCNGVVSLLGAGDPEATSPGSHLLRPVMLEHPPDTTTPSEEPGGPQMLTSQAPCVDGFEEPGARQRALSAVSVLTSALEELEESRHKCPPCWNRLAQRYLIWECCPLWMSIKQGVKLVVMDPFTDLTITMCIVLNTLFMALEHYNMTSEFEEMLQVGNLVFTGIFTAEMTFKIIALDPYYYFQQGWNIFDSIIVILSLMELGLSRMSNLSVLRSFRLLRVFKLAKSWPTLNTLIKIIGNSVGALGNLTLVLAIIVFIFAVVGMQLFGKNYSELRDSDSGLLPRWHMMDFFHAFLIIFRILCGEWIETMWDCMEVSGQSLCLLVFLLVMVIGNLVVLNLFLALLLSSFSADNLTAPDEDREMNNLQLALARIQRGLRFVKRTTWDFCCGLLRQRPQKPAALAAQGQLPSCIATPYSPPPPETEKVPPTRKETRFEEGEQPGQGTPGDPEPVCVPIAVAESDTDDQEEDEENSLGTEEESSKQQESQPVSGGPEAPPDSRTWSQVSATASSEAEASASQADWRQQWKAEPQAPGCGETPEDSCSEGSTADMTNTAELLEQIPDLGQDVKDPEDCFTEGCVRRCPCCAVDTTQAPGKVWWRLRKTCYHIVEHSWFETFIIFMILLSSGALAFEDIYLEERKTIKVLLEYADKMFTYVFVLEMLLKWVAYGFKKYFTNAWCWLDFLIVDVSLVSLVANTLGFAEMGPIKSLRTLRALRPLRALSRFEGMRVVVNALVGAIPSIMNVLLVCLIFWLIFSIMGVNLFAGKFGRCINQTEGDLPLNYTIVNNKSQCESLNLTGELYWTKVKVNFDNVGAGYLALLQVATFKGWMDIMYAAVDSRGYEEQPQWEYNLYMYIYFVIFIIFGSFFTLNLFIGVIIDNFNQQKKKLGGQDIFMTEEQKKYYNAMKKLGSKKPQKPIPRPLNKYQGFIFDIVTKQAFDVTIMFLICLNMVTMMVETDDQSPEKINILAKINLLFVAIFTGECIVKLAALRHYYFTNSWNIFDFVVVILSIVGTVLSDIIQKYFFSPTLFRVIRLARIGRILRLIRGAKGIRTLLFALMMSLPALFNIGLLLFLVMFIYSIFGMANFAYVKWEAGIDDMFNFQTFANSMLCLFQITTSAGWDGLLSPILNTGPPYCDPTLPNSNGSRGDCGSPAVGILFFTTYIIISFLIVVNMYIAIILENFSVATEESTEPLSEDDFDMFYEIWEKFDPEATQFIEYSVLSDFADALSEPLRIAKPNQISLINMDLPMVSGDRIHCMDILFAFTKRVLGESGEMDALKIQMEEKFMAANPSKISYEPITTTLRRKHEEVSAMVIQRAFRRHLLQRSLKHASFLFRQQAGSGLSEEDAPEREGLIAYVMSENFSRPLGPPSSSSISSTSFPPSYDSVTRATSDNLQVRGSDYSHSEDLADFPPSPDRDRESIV

The target in experiment [2] is T2, Sodium channel protein type 9 subunit alpha (Homo sapiens, UniProt Q15858). Description: Inhibition of human Nav1.7 expressed in HEK293 cells assessed as inward peak current by ion-works quattro patch clamp electrophysiology method. Background: The patch-clamp technique gives a direct electrical read-out from membranes.
T2 sequence (Q15858 whole entry): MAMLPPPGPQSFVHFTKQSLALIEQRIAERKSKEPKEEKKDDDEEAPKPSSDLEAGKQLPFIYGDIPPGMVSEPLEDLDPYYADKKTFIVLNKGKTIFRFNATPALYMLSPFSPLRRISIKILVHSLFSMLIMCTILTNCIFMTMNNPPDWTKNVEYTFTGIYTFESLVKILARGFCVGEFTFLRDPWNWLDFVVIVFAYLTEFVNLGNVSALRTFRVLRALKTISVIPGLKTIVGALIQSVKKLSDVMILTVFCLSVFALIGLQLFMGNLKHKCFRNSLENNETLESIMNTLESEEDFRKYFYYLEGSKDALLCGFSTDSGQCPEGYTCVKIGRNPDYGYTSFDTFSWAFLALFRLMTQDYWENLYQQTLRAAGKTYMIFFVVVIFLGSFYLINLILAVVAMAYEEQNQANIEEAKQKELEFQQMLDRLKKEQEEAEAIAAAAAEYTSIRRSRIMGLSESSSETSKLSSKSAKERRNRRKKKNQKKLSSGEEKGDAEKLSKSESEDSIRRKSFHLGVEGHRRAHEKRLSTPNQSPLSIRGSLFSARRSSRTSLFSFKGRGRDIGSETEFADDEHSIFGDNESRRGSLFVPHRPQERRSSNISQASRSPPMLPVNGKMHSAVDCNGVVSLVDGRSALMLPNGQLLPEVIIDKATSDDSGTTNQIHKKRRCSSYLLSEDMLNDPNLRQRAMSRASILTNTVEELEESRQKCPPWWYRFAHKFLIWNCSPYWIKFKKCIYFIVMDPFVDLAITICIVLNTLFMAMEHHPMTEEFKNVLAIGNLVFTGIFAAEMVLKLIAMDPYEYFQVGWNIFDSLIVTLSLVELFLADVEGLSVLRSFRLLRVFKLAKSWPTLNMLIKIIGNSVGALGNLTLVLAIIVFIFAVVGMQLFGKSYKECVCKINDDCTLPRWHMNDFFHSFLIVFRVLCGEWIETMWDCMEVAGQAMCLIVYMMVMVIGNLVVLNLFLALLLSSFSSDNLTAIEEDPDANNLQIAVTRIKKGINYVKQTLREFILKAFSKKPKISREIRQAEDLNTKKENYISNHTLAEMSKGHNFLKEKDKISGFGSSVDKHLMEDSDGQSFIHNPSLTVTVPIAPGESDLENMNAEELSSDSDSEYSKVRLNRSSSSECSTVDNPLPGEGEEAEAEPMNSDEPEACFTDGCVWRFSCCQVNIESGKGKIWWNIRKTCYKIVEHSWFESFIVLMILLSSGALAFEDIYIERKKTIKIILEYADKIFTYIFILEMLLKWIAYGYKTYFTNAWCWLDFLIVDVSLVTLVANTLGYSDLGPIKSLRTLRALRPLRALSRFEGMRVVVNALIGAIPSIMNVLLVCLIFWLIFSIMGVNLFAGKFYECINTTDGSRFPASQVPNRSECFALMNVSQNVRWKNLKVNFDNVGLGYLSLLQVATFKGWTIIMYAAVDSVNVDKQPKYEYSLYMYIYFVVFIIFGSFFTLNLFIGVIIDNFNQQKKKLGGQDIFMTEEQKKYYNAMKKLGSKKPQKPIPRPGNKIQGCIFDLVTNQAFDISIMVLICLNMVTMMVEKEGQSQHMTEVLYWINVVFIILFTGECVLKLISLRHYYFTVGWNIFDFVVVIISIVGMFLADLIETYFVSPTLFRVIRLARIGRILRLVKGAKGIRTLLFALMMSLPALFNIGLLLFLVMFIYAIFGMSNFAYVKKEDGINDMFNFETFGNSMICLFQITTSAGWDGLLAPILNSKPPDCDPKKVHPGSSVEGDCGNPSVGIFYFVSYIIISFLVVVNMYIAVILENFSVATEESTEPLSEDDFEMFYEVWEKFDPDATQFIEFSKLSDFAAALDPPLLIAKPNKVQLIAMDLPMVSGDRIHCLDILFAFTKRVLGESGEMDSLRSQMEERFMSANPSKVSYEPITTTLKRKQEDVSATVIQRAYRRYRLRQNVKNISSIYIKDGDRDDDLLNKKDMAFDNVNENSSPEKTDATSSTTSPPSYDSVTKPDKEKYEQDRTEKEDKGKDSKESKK
Experiment [3] addresses T2, Sodium channel protein type 9 subunit alpha. Put plainly: Inhibition of human Nav1.7 expressed in HEK293 cells by whole cell patch clamp electrophysiology method.
The target of experiment [4] is T1, Sodium channel protein type 5 subunit alpha. Put plainly: Inhibition of human Nav1.5 expressed in HEK293 cells assessed as inward peak current by ion-works quattro patch clamp electrophysiology method. Summed up:
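Stable HEK293 line expressing human NaV1.5, recorded by population patch clamp on the IonWorks Quattro.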

IC50 data for two molecules are collected here from ChEMBL document CHEMBL3797186, “Single Residue Substitutions That Confer Voltage-Gated Sodium Ion Channel Subtype Selectivity in the NaV1.7 Inhibitory Peptide GpTx-1” (J Med Chem, 2016).

Positions of bridges follow the written chain, without caps; N, C: chain ends. Residues, ends and D or L forms follow the SMILES beside them.

On to `CC[C@H](C)[C@@H]1NC(=O)[C@@H]2CSSC[C@@H]3NC(=O)[C@H](Cc4c[nH]c5ccccc45)NC(=O)[C@H](CC(C)C)NC(=O)[C@H](CC(N)=O)NC(=O)[C@@H]4CCCN4C(=O)[C@H](CCCNC(=N)N)NC(=O)[C@H](CSSC[C@H](NC(=O)[C@@H](N)CC(=O)O)C(=O)N[C@@H](CC(C)C)C(=O)NCC(=O)N[C@@H](Cc4ccccc4)C(=O)N[C@@H](CCSC)C(=O)N[C@@H](CCCNC(=N)N)C(=O)N[C@@H](CCCCN)C(=O)N2)NC(=O)[C@H](CSSC[C@@H](C(=O)N[C@@H](CCCCN)C(=O)N[C@@H](Cc2ccc(O)cc2)C(=O)N[C@H](C(=O)N[C@@H](Cc2ccccc2)C(N)=O)C(C)C)NC(=O)[C@H](Cc2c[nH]c4ccccc24)NC(=O)[C@H](CCCCN)NC(=O)[C@H](Cc2cnc[nH]2)NC(=O)[C@H]([C@@H](C)O)NC(=O)[C@H](CCCNC(=N)N)NC(=O)[C@H](CO)NC3=O)NC(=O)[C@H](CCCCN)NC(=O)[C@H](CC(=O)O)NC(=O)[C@H](CC(N)=O)NC(=O)[C@H](CC(=O)O)NC(=O)[C@@H]2CCCN2C1=O` (H-DCLGFMRKCIPDNDKCCRPNLWCSRTHKWCKYVF-NH2; disulfide 2-17, 9-23, 16-30), for which the concentration for half-maximal inhibition (IC50) (usually the concentration at which inhibition is half-maximal) in experiment [1] is 3200 nM; in experiment [2] it was 60 nM; in experiment [3], 42 nM; in experiment [4], more than 5000 nM.
For `CSCC[C@@H]1NC(=O)[C@H](Cc2ccccc2)NC(=O)CNC(=O)[C@H](CC(C)C)NC(=O)[C@@H](NC(=O)[C@@H](N)CC(=O)O)CSSC[C@@H]2NC(=O)[C@@H]3CSSC[C@@H](C(=O)N[C@@H](CCCCN)C(=O)N[C@@H](Cc4ccc(O)cc4)C(=O)N[C@H](C(=O)N[C@@H](Cc4ccccc4)C(N)=O)C(C)C)NC(=O)[C@H](Cc4c[nH]c5ccccc45)NC(=O)[C@H](CCCCN)NC(=O)[C@H](Cc4cnc[nH]4)NC(=O)[C@H]([C@@H](C)O)NC(=O)[C@H](CCCNC(=N)N)NC(=O)[C@H](CO)NC(=O)[C@H](CSSC[C@H](NC(=O)[C@H](CCCCN)NC(=O)[C@H](CCCNC(=N)N)NC1=O)C(=O)N[C@@H](CC(N)=O)C(=O)N1CCC[C@H]1C(=O)N[C@@H](CC(=O)O)C(=O)N[C@@H](CC(N)=O)C(=O)N[C@@H](CC(=O)O)C(=O)N[C@@H](CCCCN)C(=O)N3)NC(=O)[C@H](C(C)C)NC(=O)[C@H](CC(C)C)NC(=O)[C@H](CC(N)=O)NC(=O)[C@@H]1CCCN1C(=O)[C@H](CCCNC(=N)N)NC2=O` (H-DCLGFMRKCNPDNDKCCRPNLVCSRTHKWCKYVF-NH2; disulfide 2-17, 9-23, 16-30), in that order: more than 10000 nM, 330 nM, 1.9 nM and more than 5000 nM.
